These results are taken from PMC4455950 (Journal of the American Chemical Society, 2008).

The test system of assay [1] is human Vα24+ NKT cell line cocultured with Hela cells transfected with human CD1d. In words: Cytokine secretion assay using human NKT cell lines. Format: cell-based. Particulars: for IFN-γ secretion normalized to α-GalCer / IL-4 secretion normalized to α-GalCer: 10 ng/mL glycolipid, 24 h, ELISA, relative to α-GalCer = 1.00; for IFN-γ/IL-4 ratio: IFN-γ ratio/IL-4 ratio, normalized to α-GalCer. The procedure, abridged:
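Vα24+ NKT lines come from bead-isolated leukopak T cells. They were expanded 10 days on irradiated (3000 rads) CD14-derived immature DCs with 100 ng/mL α-GalCer and 10 IU/mL IL-2. Assay: 20 000 NKT cells plus 2 × 10^4 irradiated (10 000 rads) human CD1d-transfected HeLa cells, 10 ng/mL test compound, 24 h. Supernatant IFN-γ or IL-4 by ELISA, normalised to α-GalCer; triplicate, mean ± SD.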
On the technique in general: An ELISA detects its analyte on a solid surface through an enzyme-linked reagent.

The target in assay [2] is T1, mCD1d:Ig fusion protein (dimeric CD1d) (Mus musculus, UniProt P11609).
T1 sequence (P11609 22-305 limits assumed): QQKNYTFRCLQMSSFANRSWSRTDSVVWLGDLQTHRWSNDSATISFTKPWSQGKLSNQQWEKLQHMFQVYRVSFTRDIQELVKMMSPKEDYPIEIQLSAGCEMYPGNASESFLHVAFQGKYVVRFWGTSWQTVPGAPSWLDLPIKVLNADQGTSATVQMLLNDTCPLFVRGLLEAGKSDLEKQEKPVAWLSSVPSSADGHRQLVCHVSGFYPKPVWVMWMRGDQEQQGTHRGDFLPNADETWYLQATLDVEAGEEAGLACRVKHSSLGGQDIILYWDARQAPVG
T1 sequence (P01887 21-119 partner): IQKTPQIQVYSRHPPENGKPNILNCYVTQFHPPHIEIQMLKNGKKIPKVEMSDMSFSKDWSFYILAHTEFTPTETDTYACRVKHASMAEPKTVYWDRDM
In words: Competitive binding assay on microarray. Particulars: for binding with CD1d stronger than α-GalCer: relative to α-GalCer. The procedure, abridged:
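Glass slides carry a covalently attached amine-linked α-GalCer analogue printed at 100 μM. Test compound (400 to 0.1 μM, 1.0% DMSO) is preincubated with dimeric mCD1d:Ig (500 nM) for 5–8 h. Mixture goes on slides 1 h at room temperature, humidified. Detection uses precomplexed biotinylated rat anti-mCD1d (20 μg/mL) plus Cy3-streptavidin (10 μg/mL), 1 h, then a 595 nm scan. Ki is fitted to a competitive surface-binding equation.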

The target of assay [3] is CD1d. Particulars: read-out: dissociation constant from IEF; cited from earlier work.
Assay [4] deals with CD1d. Particulars: read-out: dissociation constant from ITC; cited from earlier work.

Entries after “also recorded” stand apart in the source; their conditions may differ. Read-outs that look alike come from different tables or passages of the source.

On to `CCCCCCCCCCCCCCC(O)C(O)C(COC1OC(CO)C(O)C(O)C1O)NC(=O)CCCCCCCc1ccccc1` (centres unmarked) [Compound 13], for which, in assay [1], the “IFN-γ secretion normalized to α-GalCer” value is 1.80 ± 0.15, the “IL-4 secretion normalized to α-GalCer” value was 0.87 ± 0.27 and the IFN-γ/IL-4 ratio amounted to 2.07 ± 0.26. For the same compound, in assay [2], the “binding with CD1d stronger than α-GalCer” value is “approximately 1 order of magnitude”.
As for `CCCCCCCCCCCCCCC(O)C(O)C(COC1OC(CO)C(O)C(O)C1O)NC(=O)CCCCCCCc1ccc(F)cc1` (centres unmarked) [Compound 18], in assay [1], the “IFN-γ production (in words)” value is listed as “highest IFN-γ cytokine production; also recorded: highest IFN-γ secretion”, the “IFN-γ secretion normalized to α-GalCer” value came out at 2.39 ± 0.13, the “IL-4 secretion normalized to α-GalCer” value is reported as 0.80 ± 0.09 and the IFN-γ/IL-4 ratio is on record as 3.00 ± 0.16. In addition, in assay [2] (relative to compound 13), the “binding enhancement compared with parent compound 13” value is “approximately 1 order of magnitude”. Further, the “binding with CD1d stronger than α-GalCer” value in assay [2] was 2 order of magnitude.
With `CCCCCCCCCCCCCC[C@@H](O)[C@@H](O)[C@H](CO[C@H]1O[C@H](CO)[C@H](O)[C@H](O)[C@H]1O)NC(=O)CCCCCCCc1ccc(OC)cc1` [Compound 19], in assay [1], the “IFN-γ production (in words)” value is “highest IFN-γ cytokine production”, the “IFN-γ secretion normalized to α-GalCer” value was determined as 2.25 ± 0.06, the “IL-4 secretion normalized to α-GalCer” value is 0.79 ± 0.06 and the IFN-γ/IL-4 ratio turned out to be 2.85 ± 0.10.
Consider `CCCCCCCCCCCCCC[C@@H](O)[C@@H](O)[C@H](CO[C@H]1O[C@H](CO)[C@H](O)[C@H](O)[C@H]1O)NC(=O)CCCCCCCc1ccc(C(F)(F)F)cc1` [Compound 20], for which, in assay [1], the “IFN-γ secretion normalized to α-GalCer” value amounted to 1.43 ± 0.07, the “IL-4 secretion normalized to α-GalCer” value is listed as 0.76 ± 0.08 and the IFN-γ/IL-4 ratio stood at 1.88 ± 0.08.
Take `CCCCCCCCCCCCCC[C@@H](O)[C@@H](O)[C@H](CO[C@H]1O[C@H](CO)[C@H](O)[C@H](O)[C@H]1O)NC(=O)CCCCCCCCCCc1ccc(-c2ccccc2)cc1` [Compound 25]: in assay [1], the “IFN-γ production (in words)” value was “less IFN-γ production”, the “IFN-γ secretion normalized to α-GalCer” value came out at 0.33 ± 0.001, the “IL-4 secretion normalized to α-GalCer” value stood at 0.61 ± 0.06 and the IFN-γ/IL-4 ratio is 0.55 ± 0.04. Moreover, the “binding to CD1d (in words)” value in assay [2] is “lower binding activity”.
As usually defined, the Ki is a dissociation constant, usually derived from enzyme kinetics or from competition with a known ligand. `CCCCCCCCCCCCCCCCCCCCCCCCCC(=O)N[C@@H](CO[C@H]1O[C@H](CO)[C@H](O)[C@H](O)[C@H]1O)[C@H](O)[C@H](O)CCCCCCCCCCCCCC` [α-GalCer, α-galactosylceramide, reference compound]: in assay [1], the “IFN-γ secretion normalized to α-GalCer” value was 1.00, the “IL-4 secretion normalized to α-GalCer” value worked out at 1.00 and the IFN-γ/IL-4 ratio is reported as 1.00. In addition, the Kd in assay [3] was 5.9 µM. The Kd in assay [4] is 9.7 µM. In assay [2], this compound displayed a Ki of 16 ± 2.1 µM. Further, in assay [2] (solution Ki compared with KD,surf of surface α-GalCer), the “Ki versus KD,surf (fold)” value was 30–140 fold.
